From PubChem
In the library only some 5.1% were active in any assay of this set; here they are far more common.
STAT3 inh = IL-6 driven STAT3 reporter inhibitors, primary screen, U3A cells, luciferase, luminescence, MLSCN library. IL-6 STAT3-luciferase reporter; host cell line lacks STAT1. inhibition, % at 5.5 µM. actives 0.89% (n = 190,000). AID 862, 2007;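 active = inhibition above the mean inhibition across all screened compounds plus 3 SD, cut at about 44% in these data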;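 also: 0% = DMSO only wells and 100% = 100 µM nifuroxazide control wells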
APP 5'UTR act = activators of APP 5'UTR luciferase reporter, primary screen, SH-SY5Y cells; SH-SY5Y APP 5'UTR luciferase reporter, luminescence; zero percent = DMSO vehicle wells; activation, % at 2 µM; actives 1% (n = 190,000); AID 1276, 2008;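 active = activation above a set limit, based on mean plus 3 SD of controls, cut at about 140% in these data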
STAT1 act = STAT1 signaling activators, primary screen, cell-based, HTS, luciferase reporter; NIH 3T3 STAT1-luciferase reporter, IFN-gamma, luminescence; 100% = IFN-gamma alone, no compound; activation (% of control), % at 5.5 µM; actives 2.6% (n = 200,000);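 active = activation above the screen-wide mean activation plus 3 SD, cut at about 130% in these data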;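 also: raw ratio to IFN-gamma control signal so 100% means no change and 0% no light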
STAT3 activator = IL-6 driven STAT3 reporter potentiators, primary screen, U3A cells, luciferase, luminescence, MLSCN library; IL-6 STAT3-luciferase reporter; 100% = signal with IL-6 EC80 alone; activation (% of control), % at 5.6 µM; actives 0.91% (n = 190,000);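 active = activation above the screen-wide mean of compound activation plus 3 SD, cut at about 130% in these data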;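 also: 0% = background luminescence of wells with medium and substrate only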
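Material: STAT1-lacking human U3A cells, STAT3 luciferase reporter | Benchmarks: IL-6-only wells as 100% reference | Probe or stimulus: IL-6 (33 ng/mL) | Timing: Compound 1 h, then IL-6 6 h at 37 °C | Detection: Luminescence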
STAT1 inh = STAT1 signaling inhibitors, primary screen, cell-based, HTS, luciferase reporter. actives 0.35% (n = 200,000). AID 920, 2007. NIH 3T3 STAT1-luciferase reporter, IFN-gamma, luminescence. inhibition, % at 5.5 µM;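 active = inhibition above a set limit, the mean inhibition across all tested compounds plus 3 SD, cut at about 34% in these data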;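 also: 0% = IFN-gamma with DMSO and 100% = IFN-gamma with 300 µM nifuroxazide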
NF-kB expr up = activators of NF-kB expression in neurons, primary screen, cell-based, HTS; actives 1.6% (n = 190,000); human neuronal cells, NF-kB reporter expression; hits give high values; fold change at 12.5 µM; in the data active = fold change above about 3.3
Starred values were filed as active, the others as inactive; nt = no result shown.

SMILES	STAT3 inh	APP 5'UTR act	STAT1 act	STAT3 activator	STAT1 inh	NF-kB expr up
COc1ccc(C2C3=C(Nc4ncnn42)c2ccccc2CCC3)cc1 (centres undefined)	8	-10	94	98	6	1.2
CCOc1ccc(NC(=O)CSc2nnc(C)n2CCCOC)cc1	-2	7	101	104	-1	1.6
O=C(NC1CCCCCC1)c1c(O)c2ccccc2[nH]c1=O	10	8	141*	94	-45	2.5
O=C(NC(=S)Nc1ccc2c(c1)C(=O)c1ccccc1C2=O)c1ccc(F)cc1	24	89	116	82	-19	3.3*
Cc1csc(SCc2nnc(-c3ccc(Cl)cc3)o2)n1	-11	95	116	106	-17	3.7*
O=C(CNC(=O)c1cccs1)c1ccc([N+](=O)[O-])cc1	-3	47	136*	102	-41	0.9
O=C(Nc1nc(-c2ccc3ccccc3c2)cs1)C1CCN(S(=O)(=O)c2cccs2)CC1	10	10	83	93	17	0.82
Cc1ccc2oc(-c3cccc(NC(=O)/C=C/c4cccc([N+](=O)[O-])c4)c3C)nc2c1	6	90	136*	100	-40	0.95
Oc1ccc(N=Cc2ccc(OCc3ccccc3)cc2)cc1	-2	33	142*	103	-44	3.2
O=C(COC(=O)c1ccc(S(=O)(=O)N2CCCC2)cc1)Nc1ccc(F)cc1F	6	-6	101	100	-1	1.1
C=CCN1C(=O)c2cccc3c(N4CCCCC4)ccc(c23)C1=O	8	28	126	95	-30	1.6
Cc1cccc(NC(=O)C2NC(=O)CC2c2ccccc2)c1C (centres undefined)	8	-12	100	98	0	0.87
Cc1cc(-n2c(C)cc(C(=O)CSc3nnc4sc5ccccc5n34)c2C)no1	10	7	102	96	-2	0.95
COc1ccc(N(CCCN2C(=O)c3cccc4cccc(c34)C2=O)C(=O)c2ccncc2)cc1	-14	4	130*	113	-34	0.9
COc1ccc(/C=N/NC(=O)c2ccoc2C)cc1OC	4	26	132*	95	-36	1.6
CC(C)C(=O)Nc1ccc(NC(=O)c2cccnc2)cn1	14	-8	97	91	4	0.96
Brc1ccc(-c2csc(/N=C/N3CCCC3)n2)cc1	21	29	132*	83	-34	1.4
COc1ccc(CCN(C)C(=S)NC(=O)c2ccc(F)cc2Cl)cc1OC	8	4	93	99	7	1.1
CC(C)(C)n1ncc2c(=O)n(CC(=O)NCc3ccco3)cnc21	-21	70	127	119	-29	1.9
CC(C)NC(=O)c1cc(-c2ccc(Br)cc2)on1	8	115	150*	93	-55	4.9*
COc1ccc(-c2csc(NC(=O)c3nc(-c4ccccc4)oc3C)n2)cc1	20	3	101	92	-2	0.93
Oc1ccc(Br)cc1-c1cc(-c2ccccc2F)[nH]n1	-34	17	99	134*	1	1.4
O=C(/C=C/c1ccco1)Nc1nc(-c2ccccc2)cs1	1	93	133*	97	-37	1.5
Cc1ccc(/C=C2\OC(=O)c3ccccc32)cc1	-54	106	146*	157*	-50	5.7*
O=C(Oc1ccc(F)cc1C(=O)/C=C/c1cccs1)c1cccc([N+](=O)[O-])c1	-22	-43	116	123	-18	4.5*
COc1cc(/C=C/c2cc(C(F)(F)F)[nH]c(=O)n2)cc(OC)c1OC	17	13	56	87	46*	1.3
Cc1ccc(S(=O)(=O)Nc2cccc(Cl)c2)cc1NC(=O)c1cccnc1	16	0	87	89	13	0.97
Cn1c(Cl)cnc1C1CC(=O)c2cc(Cl)ccc2O1 (centres undefined)	4	-27	103	103	-3	4.7*
CCN(CC)c1ccc(C(=O)n2cnc3ccccc32)cc1	-5	24	130*	110	-30	3.1
N#Cc1ccc(N2Cc3ccccc3C2=NC(=O)c2cccnc2Cl)cc1	12	2	107	91	-8	5*
